# From ChEMBL document CHEMBL1127433, “N6-substituted adenosine receptor agonists. Synthesis and pharmacological activity as potent antinociceptive agents” (J Med Chem, 1994)
# Activity calls are given as the source filed them. No cut-off for these calls is given here.
# What was measured:
# [1] = molecular target: T1, Adenosine A2 receptor (Rattus norvegicus) (UniProt P29276+P30543); assay: Percent displacement from adenosine A2 receptor at 10e-7 M in rat striatal membrane in vitro.; format: cell membranes; conditions: Striatum
# [2] = molecular target: T2, Adenosine receptor A1 (Rattus norvegicus) (UniProt P25099); assay: Percent displacement from adenosine A1 receptor at 10e-5 M in rat brain membrane in vitro.; format: cell membranes
# T2 sequence (whole entry): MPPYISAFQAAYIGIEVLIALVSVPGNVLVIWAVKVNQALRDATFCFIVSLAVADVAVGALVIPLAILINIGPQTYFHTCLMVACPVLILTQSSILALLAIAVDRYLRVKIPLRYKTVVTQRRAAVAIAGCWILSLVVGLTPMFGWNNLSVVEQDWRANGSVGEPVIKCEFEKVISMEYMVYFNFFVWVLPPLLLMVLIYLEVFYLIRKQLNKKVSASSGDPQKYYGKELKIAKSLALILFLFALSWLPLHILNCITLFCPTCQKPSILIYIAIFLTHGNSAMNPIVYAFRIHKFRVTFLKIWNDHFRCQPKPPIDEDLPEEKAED
# [3] = molecular target: T2, Adenosine receptor A1 (Rattus norvegicus); assay: Percent displacement from adenosine A1 receptor at 10e-7 M in rat brain membrane in vitro.; format: cell membranes
# Adenosine A2 receptor = Adenosine A2 receptor (Rattus norvegicus, UniProt P29276+P30543); assay: Binding affinity for adenosine A2 receptor in vitro using rat striatal membrane.; format: cell membranes
# Outline: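 Rat striatal membranes in 50 mM Tris-HCl, 10 mM MgCl2, pH 7.7, adenosine deaminase treated (1 U/mL, 30 min). Incubated with [3H]NECA (4 nM, 50 μL) plus 0.11 μM cyclopentyladenosine and competitor for 60 min at 25 °C. Nonspecific binding defined with 5 μM NECA. GF/B filtration, scintillation counting, triplicate. IC50 from log-logit regression, Ki via Cheng-Prusoff, one experiment.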
# Mus musculus = assay: Effective dose for phenylbenzoquinone-induced writhing in mice after peroral administration expressed as analgesic activity.; format: functional
# Outline: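 Mice dosed orally (0.5 mL/20 g); 1 h later given 0.02% phenylbenzoquinone in hydroalcoholic solution ip (0.20-0.24 mL). Writhings and stretches counted from minute 5 to minute 10. Six animals per group. Inhibition taken against the control mean; ED50 (50% decrease) by linear regression.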
# [4] = molecular target: T1, Adenosine A2 receptor (Rattus norvegicus); assay: Percent displacement from adenosine A2 receptor at 10e-5 M in rat striatal membrane in vitro.; format: cell membranes
# Adenosine receptor A1 = molecular target: T3, Adenosine receptor A1 (Rattus norvegicus, UniProt P25099); assay: Binding affinity for adenosine A1 receptor in vitro using rat brain membranes.; format: cell membranes
# T3 sequence (P25099 whole entry): T2 sequence (whole entry)
# Outline: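 Whole rat brain membranes, homogenized in 50 mM Tris-HCl pH 7.4 and spun at 1090g then 48000g, pretreated with adenosine deaminase 1 U/mL for 30 min. Nonspecific binding defined with 10 μM PIA. Separated by GF/B filtration and scintillation counted, in triplicate. IC50 from log-logit regression, Ki via Cheng-Prusoff, one experiment.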
SMILES,Displacement [1],Displacement [2],Displacement [3],Ki (Adenosine A2 receptor),Displacement [4],Ki (Adenosine receptor A1),ED50 (Mus musculus; po),ED50 (Mus musculus)
O=C(NC1CC1)[C@H]1OC(n2cnc3c(NCCc4cn(Cc5ccccc5)c5ccccc45)ncnc32)[C@H](O)[C@@H]1O (some centres not stated),41%,99%,35%,270 nM,94%,40 nM,18.1 mg/kg,–
OC[C@H]1OC(n2cnc3c(NCCc4cn(Cc5c(Cl)cccc5Cl)c5ccccc45)ncnc32)[C@H](O)[C@@H]1O (some centres not stated),35%,92%,15%,–,91%,–,–,inactive
C=CCn1cc(CCNc2ncnc3c2ncn3C2O[C@H](C(=O)NC3CC3)[C@@H](O)[C@H]2O)c2ccccc21 (some centres not stated),17%,100%,56%,280 nM,80%,39 nM,5.3 mg/kg,–
Cc1ccc(C)c(Cn2cc(CCNc3ncnc4c3ncn4C3O[C@H](C(=O)NCCN4CCOCC4)[C@@H](O)[C@H]3O)c3ccccc32)c1 (some centres not stated),0%,5%,5%,–,19%,–,> 60 mg/kg,–
O=C(NC1CC1)[C@H]1OC(n2cnc3c(NCCc4c(-c5ccccc5)[nH]c5ccccc45)ncnc32)[C@H](O)[C@@H]1O (some centres not stated),10%,84%,20%,–,71%,–,27.1 mg/kg,–
O=C(NC1CC1)[C@H]1OC(n2cnc3c(NCCc4cn(Cc5ccccn5)c5ccccc45)ncnc32)[C@H](O)[C@@H]1O (some centres not stated),–,–,–,390 nM,–,39 nM,–,–
COc1ccccc1Cn1cc(CCNc2ncnc3c2ncn3C2O[C@H](C(=O)NC3CC3)[C@@H](O)[C@H]2O)c2ccccc21 (some centres not stated),23%,100%,42%,810 nM,89%,170 nM,2.3 mg/kg,–
O=C(NC1CC1)[C@H]1OC(n2cnc3c(NCCc4cn(CCN5CCOCC5)c5ccccc45)ncnc32)[C@H](O)[C@@H]1O (some centres not stated),20%,100%,52%,–,88%,–,> 30 mg/kg,–
CC(Cc1cn(C2CCCC2)c2ccccc12)Nc1ncnc2c1ncn2C1O[C@H](C(=O)NC2CC2)[C@@H](O)[C@H]1O (some centres not stated),21%,96%,45%,–,85%,–,2.2 mg/kg,–
O=C(NC1CC1)[C@H]1OC(n2cnc3c(NCCc4cn(Cc5ccc(Cl)cc5)c5ccccc45)ncnc32)[C@H](O)[C@@H]1O (some centres not stated),30%,98%,46%,320 nM,91%,50 nM,0.9 mg/kg,–
COCCn1cc(CCNc2ncnc3c2ncn3[C@@H]2O[C@H](C(=O)NC3CC3)[C@@H](O)[C@H]2O)c2ccccc21,19%,98%,61%,370 nM,90%,23 nM,1.2 mg/kg,–
O=C(NC1CC1)[C@H]1O[C@@H](n2cnc3c(NCCc4cn(C5CCCC5)c5ccccc45)ncnc32)[C@H](O)[C@@H]1O,28%,96%,21%,350 nM,90%,110 nM,1.5 mg/kg,–
O=C(NC1CC1)[C@H]1O[C@@H](n2cnc3c(NCCc4cn(CCN5CCCC5)c5ccccc45)ncnc32)[C@H](O)[C@@H]1O,53%,100%,96%,58 nM,95%,7.5 nM,44.2 mg/kg,–
Cc1c(CCNc2ncnc3c2ncn3[C@@H]2O[C@H](C(=O)NC3CC3)[C@@H](O)[C@H]2O)c2ccccc2n1C1CCCC1,6%,77%,15%,2180 nM,92%,895 nM,0.5 mg/kg,–
OC[C@H]1O[C@@H](n2cnc3c(NCCc4cn(Cc5ccc(Cl)cc5)c5ccccc45)ncnc32)[C@H](O)[C@@H]1O,59%,100%,71%,140 nM,97%,11 nM,40.8 mg/kg,–
COc1ccc(Cn2cc(CCNc3ncnc4c3ncn4C3O[C@H](C(=O)NC4CC4)[C@@H](O)[C@H]3O)c3ccccc32)cc1 (some centres not stated),59%,98%,42%,–,100%,–,71.6 mg/kg,–

# The next lines start with results.
Displacement [1],Displacement [2],Displacement [3],Ki (Adenosine A2 receptor),Displacement [4],Ki (Adenosine receptor A1),SMILES,ED50 (Mus musculus; po),ED50 (Mus musculus)
14%,87%,4%,390 nM,91%,120 nM,CC(C)n1cc(CCNc2ncnc3c2ncn3[C@@H]2O[C@H](C(=O)NC3CC3)[C@@H](O)[C@H]2O)c2ccccc21,1.6 mg/kg,–
0%,97%,28%,2500 nM,61%,200 nM,Cc1ccc(C)c(Cn2cc(C(C)CNc3ncnc4c3ncn4[C@@H]3O[C@H](C(=O)NC4CC4)[C@@H](O)[C@H]3O)c3ccccc32)c1 (some centres not stated),0.9 mg/kg,–
9%,93%,26%,670 nM,85%,140 nM,Cc1ccc(C)c(Cn2cc(CCNc3ncnc4c3ncn4C3O[C@H](C(=O)NC4CC4)[C@@H](O)[C@H]3O)c3ccccc32)c1 (some centres not stated),2.4 mg/kg,–
17%,100%,16%,–,91%,–,COc1ccc2c(c1)c(CCNc1ncnc3c1ncn3C1O[C@H](C(=O)NC3CC3)[C@@H](O)[C@H]1O)cn2Cc1cc(C)ccc1C (some centres not stated),46.3 mg/kg,–
0%,87%,17%,2600 nM,61%,510 nM,Cc1ccc(C)c(Cn2cc(CCNc3ncnc4c3ncn4[C@@H]3O[C@H](C(N)=O)[C@@H](O)[C@H]3O)c3ccccc32)c1,> 30 mg/kg,–
5%,99%,33%,760 nM,92%,170 nM,CN(C)c1ccccc1Cn1cc(CCNc2ncnc3c2ncn3C2O[C@H](C(=O)NC3CC3)[C@@H](O)[C@H]2O)c2ccccc21 (some centres not stated),1.9 mg/kg,–
6%,100%,47%,–,82%,–,O=C(NC1CC1)[C@H]1OC(n2cnc3c(NCCc4cn(Cc5ccc(Cl)s5)c5ccccc45)ncnc32)[C@H](O)[C@@H]1O (some centres not stated),26.2 mg/kg,–
27%,98%,40%,–,93%,–,Cc1ccccc1Cn1cc(CCNc2ncnc3c2ncn3C2O[C@H](C(=O)NC3CC3)[C@@H](O)[C@H]2O)c2ccccc21 (some centres not stated),< 3 mg/kg,–
10%,99%,47%,660 nM,77%,150 nM,Cc1ccc(C)c(Cn2cc(CCNc3ncnc4c3ncn4[C@@H]3O[C@H](C(=O)NC4CC4)[C@@H](O)[C@H]3O)c3cc(Cl)ccc32)c1,6.3 mg/kg,–
3%,100%,50%,890 nM,70%,62 nM,Cc1ccc(C)c(Cn2cc(CCNc3ncnc4c3ncn4[C@@H]3O[C@H](C(=O)NC4CC4)[C@@H](O)[C@H]3O)c3cc(C)ccc32)c1,0.9 mg/kg,–
29%,99%,76%,270 nM,91%,–,Cn1cc(CCNc2ncnc3c2ncn3C2O[C@H](C(=O)NC3CC3)[C@@H](O)[C@H]2O)c2ccccc21 (some centres not stated),3 mg/kg,–
7%,56%,5%,–,60%,–,Cc1ccc(C)c(Cn2c(C)c(CCNc3ncnc4c3ncn4C3O[C@H](C(=O)NC4CC4)[C@@H](O)[C@H]3O)c3ccccc32)c1 (some centres not stated),1.2 mg/kg,–
9%,96%,21%,2200 nM,84%,180 nM,Cc1ccc(C)c(Cn2cc(CC(C)Nc3ncnc4c3ncn4C3O[C@H](C(=O)NC4CC4)[C@@H](O)[C@H]3O)c3ccccc32)c1 (some centres not stated),3.6 mg/kg,–
